In ChEMBL document CHEMBL5247578, “Effective synthesis of benzimidazoles-imidazo[1,2-a]pyrazine conjugates: A comparative study of mono-and bis-benzimidazoles for antitumor activity” (Eur J Med Chem, 2019):

Tests used:
UO-31 = assay: Growth inhibition against human UO-31 cells incubated for 48 hrs by sulforhodamine B assay; type: functional
NCI/ADR-RES = assay: Antiproliferative activity against human NCI/ADR-RES cells assessed as cell growth inhibition by measuring lethal concentration incubated for 48 hrs by sulforhodamine B assay; type: functional; conditions: read-out: LC50 (the source's name)
HEK293 [1] = assay: Cytotoxicity against human HEK293 cells assessed as reduction in cell viability at 0.0000001 M incubated for 48 hrs by MTT colorimetric assay relative to control; type: toxicity, cell-based; conditions: hek293, 48 h, 0.1 µM, dose 100 nM
SK-MEL-5 [2] = assay: Antiproliferative activity against human SK-MEL-5 cells assessed as cell growth at 0.00001 M incubated for 48 hrs by SRB assay relative to control; type: functional; conditions: read-out: Activity
T47D = assay: Antiproliferative activity against human T47D cells assessed as cell growth at 0.00001 M incubated for 48 hrs by SRB assay relative to control; type: functional; conditions: read-out: Activity
NCI-H322M = assay: Growth inhibition against human NCI-H322M cells assessed as total growth inhibitory concentration incubated for 48 hrs by sulforhodamine B assay; type: functional
BT-549 = assay: Antiproliferative activity against human BT-549 cells assessed as cell growth at 0.0001 M incubated for 48 hrs by SRB assay relative to control; type: functional; conditions: read-out: Activity
In short: (§1)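 NCI-60 five-dose screen over 10^-4–10^-8 M (10-fold dilutions). Cells grown in RPMI 1640 with 5% FBS and 2 mM L-glutamine, seeded at 5,000–40,000 cells/well and preincubated 24 h. Drug from DMSO stock, 48 h at 37 °C, 5% CO2. Adherent cells TCA-fixed and stained with 0.4% SRB; A515 read. Percent growth = (Ti−Tz)/(C−Tz)×100, or (Ti−Tz)/Tz×100 when Ti<Tz.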

A549 = assay: Antiproliferative activity against human A549 cells assessed as cell growth at 0.0000001 M incubated for 48 hrs by SRB assay relative to control; type: functional; conditions: dose 100 nM, read-out: Activity; in short: as §1
SK-MEL-2 = assay: Growth inhibition against human SK-MEL-2 cells incubated for 48 hrs by sulforhodamine B assay; type: functional
NCI-H460 = assay: Antiproliferative activity against human NCI-H460 cells assessed as cell growth at 0.0000001 M incubated for 48 hrs by SRB assay relative to control; type: functional; conditions: dose 100 nM, read-out: Activity
SK-MEL-28 [3] = assay: Antiproliferative activity against human SK-MEL-28 cells assessed as cell growth at 0.0000001 M incubated for 48 hrs by SRB assay relative to control; type: functional; conditions: dose 100 nM, read-out: Activity
SNB-19 = assay: Antiproliferative activity against human SNB-19 cells assessed as cell growth at 0.0001 M incubated for 48 hrs by SRB assay relative to control; type: functional; conditions: read-out: Activity
UACC-62 = assay: Antiproliferative activity against human UACC-62 cells assessed as cell growth at 0.00001 M incubated for 48 hrs by SRB assay relative to control; type: functional; conditions: read-out: Activity
OVCAR-8 = assay: Antiproliferative activity against human OVCAR-8 cells assessed as cell growth inhibition by measuring lethal concentration incubated for 48 hrs by sulforhodamine B assay; type: functional; conditions: read-out: LC50 (the source's name)
SK-MEL-5 [4] = assay: Antiproliferative activity against human SK-MEL-5 cells assessed as cell growth at 0.0000001 M incubated for 48 hrs by SRB assay relative to control; type: functional; conditions: dose 100 nM, read-out: Activity
COLO 205 = assay: Antiproliferative activity against human COLO 205 cells assessed as cell growth at 0.0000001 M incubated for 48 hrs by SRB assay relative to control; type: functional; conditions: dose 100 nM, read-out: Activity; in short: as §1
OVCAR-3 = assay: Growth inhibition against human OVCAR-3 cells assessed as total growth inhibitory concentration incubated for 48 hrs by sulforhodamine B assay; type: functional
SK-MEL-5 [5] = assay: Antiproliferative activity against human SK-MEL-5 cells assessed as cell growth at 0.0001 M incubated for 48 hrs by SRB assay relative to control; type: functional; conditions: read-out: Activity
CAKI-1 = assay: Antiproliferative activity against human CAKI-1 cells assessed as cell growth at 0.0000001 M incubated for 48 hrs by SRB assay relative to control; type: functional; conditions: dose 100 nM, read-out: Activity; in short: as §1
RXF 393 = assay: Growth inhibition against human RXF 393 cells incubated for 48 hrs by sulforhodamine B assay; type: functional
HEK293 [6] = assay: Cytotoxicity against human HEK293 cells assessed as reduction in cell viability at 0.00000001 M incubated for 48 hrs by MTT colorimetric assay relative to control; type: toxicity, cell-based; conditions: hek293, 48 h, 0.01 µM, dose 10 nM
SR [7] = assay: Growth inhibition against human SR cells incubated for 48 hrs by sulforhodamine B assay; type: functional
MDA-MB-435 = assay: Antiproliferative activity against human MDA-MB-435 cells assessed as cell growth at 0.0001 M incubated for 48 hrs by SRB assay relative to control; type: functional; conditions: read-out: Activity
SK-MEL-28 [8] = assay: Antiproliferative activity against human SK-MEL-28 cells assessed as cell growth at 0.000001 M incubated for 48 hrs by SRB assay relative to control; type: functional; conditions: read-out: Activity
SR [9] = assay: Antiproliferative activity against human SR cells assessed as cell growth at 0.0000001 M incubated for 48 hrs by SRB assay relative to control; type: functional; conditions: dose 100 nM, read-out: Activity
MDA-MB-231 = assay: Antiproliferative activity against human MDA-MB-231 cells assessed as cell growth at 0.000001 M incubated for 48 hrs by SRB assay relative to control; type: functional; conditions: read-out: Activity
MCF7 = assay: Antiproliferative activity against human MCF7 cells assessed as cell growth at 0.00000001 M incubated for 48 hrs by SRB assay relative to control; type: functional; conditions: dose 10 nM, read-out: Activity
HCT-116 = assay: Antiproliferative activity against human HCT-116 cells assessed as cell growth at 0.00001 M incubated for 48 hrs by SRB assay relative to control; type: functional; conditions: read-out: Activity
In short: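 NCI-60 five-dose screen (10^-4 to 10^-8 M). Cells grown in RPMI 1640 with 5% FBS and 2 mM L-glutamine, plated at 5,000-40,000 cells/well and preincubated 24 h. Drug given from DMSO stock, then 48 h at 37 °C, 5% CO2. For adherent lines, cells fixed with cold TCA, SRB-stained and read at 515 nm. Percent growth taken against time-zero and untreated control.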

M14 = assay: Antiproliferative activity against human M14 cells assessed as cell growth at 0.00001 M incubated for 48 hrs by SRB assay relative to control; type: functional; conditions: read-out: Activity
MOLT-4 = assay: Antiproliferative activity against human MOLT-4 cells assessed as cell growth at 0.000001 M incubated for 48 hrs by SRB assay relative to control; type: functional; conditions: read-out: Activity
LOX IMVI = assay: Growth inhibition against human LOX IMVI cells incubated for 48 hrs by sulforhodamine B assay; type: functional
OVCAR-4 = assay: Antiproliferative activity against human OVCAR-4 cells assessed as cell growth at 0.00001 M incubated for 48 hrs by SRB assay relative to control; type: functional; conditions: read-out: Activity
NCI-H23 = assay: Antiproliferative activity against human NCI-H23 cells assessed as cell growth at 0.000001 M incubated for 48 hrs by SRB assay relative to control; type: functional; conditions: read-out: Activity
SF-539 = assay: Antiproliferative activity against human SF-539 cells assessed as cell growth at 0.000001 M incubated for 48 hrs by SRB assay relative to control; type: functional; conditions: read-out: Activity

| Compound | GI50 (UO-31) [µM] | CC50 (NCI/ADR-RES) [µM] | Activity (HEK293 [1]) [%] | growth at 10 µM (SK-MEL-5 [2]) [%] | growth at 10 µM (T47D) [%] | TGI (NCI-H322M) [µM] | growth at 100 µM (BT-549) [%] | growth at 0.1 µM (A549) [%] | GI50 (SK-MEL-2) [µM] | growth at 0.1 µM (NCI-H460) [%] | growth at 0.1 µM (SK-MEL-28 [3]) [%] | growth at 100 µM (SNB-19) [%] | growth at 10 µM (UACC-62) [%] | CC50 (OVCAR-8) [µM] | growth at 0.1 µM (SK-MEL-5 [4]) [%] | growth at 0.1 µM (COLO 205) [%] | TGI (OVCAR-3) [µM] | growth at 100 µM (SK-MEL-5 [5]) [%] | growth at 0.1 µM (CAKI-1) [%] | GI50 (RXF 393) [µM] | other results |
| --- | --- | --- | --- | --- | --- | --- | --- | --- | --- | --- | --- | --- | --- | --- | --- | --- | --- | --- | --- | --- | --- |
| COc1ccc(-c2cn3ccnc3c(-c3ccc4ncn(C5CCCCC5)c4c3)n2)cc1 | 1.35 | > 100 | 14.79 | -40 | -24 | > 100 | -6 | 103 | 0.944 | 107 | 95 | 15 | 7 | > 100 | 100 | 102 | > 100 | -31 | 90 | 1.3 | Activity (HEK293 [6]): 13.96%; GI50 (SR [7]): 0.89 µM; growth at 100 µM (MDA-MB-435): 11%; growth at 1 µM (SK-MEL-28 [8]): 58%; growth at 0.1 µM (SR [9]): 91%; growth at 1 µM (MDA-MB-231): 81%; growth at 0.01 µM (MCF7): 88%; growth at 10 µM (HCT-116): -15%; growth at 10 µM (M14): 9%; growth at 1 µM (MOLT-4): 78%; GI50 (LOX IMVI): 0.741 µM; growth at 10 µM (OVCAR-4): 35%; growth at 1 µM (NCI-H23): 68%; growth at 1 µM (SF-539): 35% |
| c1ccc(Cn2cnc3ccc(-c4nc(-c5ccc6c(c5)ncn6C5CCCCC5)cn5ccnc45)cc32)cc1 | 1.72 | > 100 | 13.6 | -90 | -2 | > 100 | -68 | 109 | 2.02 | 108 | 96 | 32 | -37 | > 100 | 106 | 99 | 5.79 | -46 | 88 | 1.22 | Activity (HEK293 [6]): 12.08%; GI50 (SR [7]): 1.68 µM; growth at 100 µM (MDA-MB-435): 2%; growth at 1 µM (SK-MEL-28 [8]): 87%; growth at 0.1 µM (SR [9]): 98%; growth at 1 µM (MDA-MB-231): 83%; growth at 0.01 µM (MCF7): 86%; growth at 10 µM (HCT-116): -74%; growth at 10 µM (M14): -25%; growth at 1 µM (MOLT-4): 64%; GI50 (LOX IMVI): 1.64 µM; growth at 10 µM (OVCAR-4): 1%; growth at 1 µM (NCI-H23): 86%; growth at 1 µM (SF-539): 53% |
